A selection: hits, their analogues and other compounds. The true share with any hit is near 12%.
Rad51 HR inh: Rad51 (human) homologous recombination inhibition; Q06609; hRad51 DNA strand exchange, fluorescence dequenching; inhibition, % at 10 µM; actives 0.085% (n = 200,000); AID 1385;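 active = inhibition above 40% at the single screening dose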;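 note: 0% = DMSO control wells and 100% = blanks with heterologous ssDNA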
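Assay system: Human Rad51 nucleoprotein filaments preassembled on unlabelled ssDNA | Reagent: Donor/quencher-labelled 47-bp dsDNA substrate | Doses: One concentration, 10 µM final | Times: 37 °C 15-min filament assembly, 30-min compound preincubation, 15-min exchange | Technique: Fluorescein emission 520 nm, excitation 485 nm | Benchmarks: Plate control and blank wells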
Wee1 degr inh: blocks degradation of human Wee1 kinase. actives 1.2% (n = 220,000). P30291. HeLa Luc-Wee1K328M stability, luciferase luminescence; 100% = proteasome inhibitor MG132 effect. reporter increase, % at 5 µM;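 active = activation above the mean of all tested compounds plus 3 SD, set per screening run, cut at about 8.8% in these data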;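 note: cells exposed to compound for 20 h before luminescence read; 0% = DMSO alone and 100% = MG132 at 30 µM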
CHOP inhibitor: CHOP inhibition in unfolded protein response | actives 3.8% (n = 220,000) | CHO-K1 CHOP-promoter luciferase, tunicamycin-induced, 15-18 h | inhibition, % at 10 µM;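 active = compounds that reduced the stress-induced luciferase reporter signal by more than about 70% of percent inhibition, limit read from the data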;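 note: 0% = tunicamycin plus vehicle and 100% = wells without tunicamycin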
Arbovirus inh: blocks arbovirus infection. arbovirus infection cell-based antiviral screen. inhibition, % at 10 µM. actives 0.37% (n = 200,000). AID 1251; in the data active = inhibition above about 30%
PKD1 kinase inh: inhibitors of human PKD1 kinase | Q15139 | PKD1 kinase fluorescence polarization assay | inhibition, % (no concentration beside the values) | actives 0.056% (n = 200,000)
Target sequence (Q15139 whole entry, looked up): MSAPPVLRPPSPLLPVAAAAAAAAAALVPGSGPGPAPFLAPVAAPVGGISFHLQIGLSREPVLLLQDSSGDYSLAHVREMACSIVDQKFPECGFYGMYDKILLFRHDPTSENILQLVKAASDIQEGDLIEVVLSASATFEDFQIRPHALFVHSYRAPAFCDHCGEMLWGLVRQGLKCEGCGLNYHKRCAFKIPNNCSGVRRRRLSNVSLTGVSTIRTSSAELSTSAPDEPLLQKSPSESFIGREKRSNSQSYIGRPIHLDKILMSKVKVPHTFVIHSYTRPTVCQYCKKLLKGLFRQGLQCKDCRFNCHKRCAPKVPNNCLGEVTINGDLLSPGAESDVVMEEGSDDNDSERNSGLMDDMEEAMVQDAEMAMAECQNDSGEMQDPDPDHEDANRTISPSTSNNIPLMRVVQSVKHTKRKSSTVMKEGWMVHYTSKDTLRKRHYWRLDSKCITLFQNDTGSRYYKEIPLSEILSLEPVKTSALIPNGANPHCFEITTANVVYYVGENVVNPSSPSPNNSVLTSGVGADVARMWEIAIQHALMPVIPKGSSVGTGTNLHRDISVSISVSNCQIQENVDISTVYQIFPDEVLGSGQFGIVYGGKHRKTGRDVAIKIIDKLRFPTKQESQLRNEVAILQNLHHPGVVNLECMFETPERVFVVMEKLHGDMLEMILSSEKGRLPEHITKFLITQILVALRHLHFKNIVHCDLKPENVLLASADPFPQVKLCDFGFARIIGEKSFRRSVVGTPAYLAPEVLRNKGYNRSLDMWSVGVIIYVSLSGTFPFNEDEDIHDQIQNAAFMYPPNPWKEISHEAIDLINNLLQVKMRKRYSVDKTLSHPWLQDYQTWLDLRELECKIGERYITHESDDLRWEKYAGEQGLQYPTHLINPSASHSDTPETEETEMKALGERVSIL
Lmaj promast: reduces viability of Leishmania major promastigotes; resazurin fluorescence viability; inhibition, % at 10 µM; actives 9% (n = 200,000); AID 1063;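 note: promastigotes grown with compound for 44 hours at 28 °C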
Numbers without * were called inactive; x = not tested or not shown. Cut-off read from the data, not from the text of the source, unless noted: active = inhibition above about 50%; inactive = the rest.

SMILES	Rad51 HR inh	Wee1 degr inh	CHOP inhibitor	Arbovirus inh	PKD1 kinase inh	Lmaj promast
O=C(Nc1ccc(CN2CCCCC2)cc1)c1cccc(F)c1	13.9	-2.5	1.4	-3.4	-1.4	-1.2
CCCN=C(C)c1c(-c2ccccc2)[nH]n(-c2nc3ccccc3s2)c1=O	4.0	0.8	71.9*	4.8	-0.4	4.4
C=CCC(c1ccccc1F)N(CCN1CCOCC1)C(=O)Nc1cccc(Cl)c1 (stereo unspecified)	-1.3	0.1	44.1	3.1	-3.6	93.2*
COCCCNCCCCOc1ccc(OCc2ccccc2)cc1	x	2.3	29.7	-41.5	-6.8	99.4*
CC1CCc2c(C(=O)Nc3ccccn3)csc2C1 (stereo unspecified)	x	3.9	17.3	x	x	x
Cc1ccc(-n2c3c(c(=O)[nH]c2=O)C(NS(=O)(=O)c2ccc(C)cc2)(C(F)(F)F)C(=O)N3)cc1 (stereo unspecified)	12.7	-0.9	0.9	-0.8	-7.8	-5.3
Cc1ccc(NC(=O)CCNS(=O)(=O)c2cccc3nonc23)cc1	3.8	4.4	74.9*	3.7	-8.5	-2.6
CC1(C)Cc2c(sc3nc(SCC(=O)NCc4ccco4)n(-c4ccccc4)c(=O)c23)CS1	-1.1	2.1	29.0	1.9	-6.0	52.8*
O=C(N1CCCCC1)N1CCN(C(c2ccccc2)c2ccccc2)CC1	10.7	0.0	82.7*	-34.2	-0.3	9.7
O=C(NC(CCl)c1ccccc1)c1ccc(Cl)cc1 (stereo unspecified)	8.6	3.1	5.3	3.8	7.8	-3.7
O=C(/C=C/c1ccc(Cl)cc1Cl)Nc1ccc(CN2CCOCC2)cc1	-8.1	-1.5	13.7	-6.9	6.0	70.0*
Cc1sc2ncnc(N3CCN(CCOc4ccc(Cl)cc4)CC3)c2c1C	-5.1	3.8	92.2*	-20.4	2.0	8.0
Cc1ccc(-c2cc3nc(-c4ccccc4)cc(N4CCOCC4)n3n2)cc1	-10.0	-1.2	5.3	-2.1	-6.2	-1.3
O=C(NCc1nc2ccccc2[nH]1)c1ccc(Cl)c(S(=O)(=O)N2CCCC2)c1	-6.0	-1.0	-9.9	-8.7	-1.9	-3.5
Cc1cccc(N2CCN(S(=O)(=O)c3cccc4nonc34)CC2)c1C	1.1	7.5	72.8*	5.9	4.0	-0.9
Cc1noc(C)c1S(=O)(=O)N1CCN(C(c2ccccc2)c2ccc(Cl)cc2)CC1 (stereo unspecified)	0.6	-1.7	35.5	-9.3	-4.4	70.9*
C/C(CC(=O)Nc1ccc2c(c1)OCO2)=N\NC(=O)OC(C)(C)C	22.2	6.2	37.4	-22.4	0.9	6.0
O=C(COc1ccc([N+](=O)[O-])cc1Cl)NCC1CCCO1 (stereo unspecified)	x	2.3	-4.2	1.0	1.6	12.7
COc1ccccc1NC(=O)OCC#CCOC(=O)Nc1ccccc1OC	7.3	0.4	2.5	x	x	x
Cc1ccc(-n2c(SCC(=O)Nc3cccc(S(N)(=O)=O)c3)nc3ccccc32)cc1	4.1	0.6	65.2	7.1	-9.0	77.8*
CN(CC(O)COc1c(F)cc(Br)cc1F)C1CCCCC1 (stereo unspecified)	12.9	-1.8	10.0	-10.7	-1.5	84.5*
COc1ccc(-n2c(CN3CCC(C)CC3)nc3ccc([N+](=O)[O-])cc3c2=O)c(OC)c1	-6.4	2.6	62.5	-3.3	4.3	21.7
Cc1ccc(C)c(C(C)NC(=O)c2ccc(Br)o2)c1 (stereo unspecified)	5.3	1.8	3.8	-1.1	7.3	2.3
O=c1c(CN2CCN(c3ccccn3)CC2)coc2ccccc12	-8.8	-3.6	17.1	6.8	-9.1	63.3*
Cc1ccc(S(=O)(=O)N(C)C)cc1NC(=S)NC12CC3CC(CC(C3)C1)C2	3.1	-1.7	35.6	8.7	-5.1	77.6*
SMILES	Rad51 HR inh	Wee1 degr inh	CHOP inhibitor	Arbovirus inh	PKD1 kinase inh	Lmaj promast
CNc1nc(SCc2ccccc2Cl)nc2c1CCCC2	-2.6	-2.7	65.7	-20.6	-13.4	87.7*
CCOC(=O)C(C)Sc1ncc(-c2ccccc2)cn1 (stereo unspecified)	-9.6	-2.2	-13.1	-1.4	-3.3	-4.4
COc1cc(C(CCN2CCCC2)c2c(OC)cc(OC)c3ccc(=O)oc23)cc(OC)c1OC (stereo unspecified)	4.7	x	22.2	x	x	x
O=c1cc(-c2ccc(Cl)cc2)[nH]c2ccccc12	-13.4	-0.3	22.3	x	x	x
COc1ccc(-n2c(SCc3ccccn3)nc3c(c2=O)SCC3)cc1OC	9.6	5.2	-5.1	10.9	-8.2	-1.3
O=C1N=C(N2CCOCC2)S/C1=C/c1cc2c(cc1[N+](=O)[O-])OCO2	26.8	9.1*	-41.3	x	x	x
Cc1ccc(O)c(C(=O)c2coc(=N)c(C(=O)NC(C)C)c2)c1	0.4	-1.3	5.7	5.8	-9.3	70.7*
Cc1ccc(-c2cc3nc(-c4ccc(Br)cc4)cc(N)n3n2)cc1	0.8	-4.6	52.0	-22.1	1.7	-5.1

Source: PubChem BioAssay (several laboratories)
